Results as given in ChEMBL document CHEMBL1155941, “Solid-phase synthesis and biological evaluation of a parallel library of 2,3-dihydro-1,5-benzothiazepines” (Bioorg Med Chem, 2008).

Assays:
[1] = system: Agrobacterium tumefaciens; assay: Inhibition of Agrobacterium tumefaciens-induced tumor growth in potato tuber disk after 21 days; type: functional, organism-based
In short: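 Potato disk bioassay: red-skinned potatoes surface-sterilized in 0.1% HgCl₂. Disks were inoculated with a 48-h culture of A. tumefaciens AT-10 containing test sample at 10, 100 or 1000 ppm. Tumors were counted under a dissecting microscope, with tests run in replicate. Percent inhibition came from the average tumor count per sample versus control; IC₅₀ was calculated by a literature procedure.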

[2] = system: Agrobacterium tumefaciens; assay: Inhibition of Agrobacterium tumefaciens-induced tumor growth in potato tuber disk at 10 ppm after 21 days
[3] = system: Agrobacterium tumefaciens; assay: Inhibition of Agrobacterium tumefaciens-induced tumor growth in potato tuber disk at 100 ppm after 21 days
[4] = system: Agrobacterium tumefaciens; assay: Inhibition of Agrobacterium tumefaciens-induced tumor growth in potato tuber disk at 1000 ppm after 21 days
Cholinesterase = Cholinesterase (Homo sapiens, UniProt P06276); assay: Inhibition of BchE
Sequence of Cholinesterase (P06276 whole entry): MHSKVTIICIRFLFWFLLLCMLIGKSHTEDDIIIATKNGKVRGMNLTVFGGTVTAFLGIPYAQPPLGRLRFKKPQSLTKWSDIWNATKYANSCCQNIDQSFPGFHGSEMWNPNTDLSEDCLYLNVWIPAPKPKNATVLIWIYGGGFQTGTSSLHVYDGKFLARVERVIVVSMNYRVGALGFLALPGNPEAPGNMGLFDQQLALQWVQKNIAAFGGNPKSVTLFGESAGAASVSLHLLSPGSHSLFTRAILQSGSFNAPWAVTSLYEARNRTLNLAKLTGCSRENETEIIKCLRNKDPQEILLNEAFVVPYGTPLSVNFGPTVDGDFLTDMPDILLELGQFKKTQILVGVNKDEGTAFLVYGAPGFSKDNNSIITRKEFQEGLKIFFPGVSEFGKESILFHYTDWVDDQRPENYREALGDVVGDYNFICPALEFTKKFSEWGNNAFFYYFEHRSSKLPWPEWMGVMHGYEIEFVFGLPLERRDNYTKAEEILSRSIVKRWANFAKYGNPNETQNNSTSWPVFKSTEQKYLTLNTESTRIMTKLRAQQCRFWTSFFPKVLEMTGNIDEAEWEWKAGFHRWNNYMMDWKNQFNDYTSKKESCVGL
In short: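 Ellman-type assay: enzyme, DTNB and test compound (dissolved in EtOH) were mixed in sodium phosphate buffer pH 8.0 and incubated 15 min at 25 °C. Reactions were run in triplicate. % inhibition = (E–S)/E × 100, where E is enzyme activity without compound. IC50 was derived from inhibition across increasing compound concentrations.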

Acetylcholinesterase = Acetylcholinesterase (Homo sapiens, UniProt P22303); assay: Inhibition of AchE
Sequence of Acetylcholinesterase (P22303 whole entry, the tested form may be a part): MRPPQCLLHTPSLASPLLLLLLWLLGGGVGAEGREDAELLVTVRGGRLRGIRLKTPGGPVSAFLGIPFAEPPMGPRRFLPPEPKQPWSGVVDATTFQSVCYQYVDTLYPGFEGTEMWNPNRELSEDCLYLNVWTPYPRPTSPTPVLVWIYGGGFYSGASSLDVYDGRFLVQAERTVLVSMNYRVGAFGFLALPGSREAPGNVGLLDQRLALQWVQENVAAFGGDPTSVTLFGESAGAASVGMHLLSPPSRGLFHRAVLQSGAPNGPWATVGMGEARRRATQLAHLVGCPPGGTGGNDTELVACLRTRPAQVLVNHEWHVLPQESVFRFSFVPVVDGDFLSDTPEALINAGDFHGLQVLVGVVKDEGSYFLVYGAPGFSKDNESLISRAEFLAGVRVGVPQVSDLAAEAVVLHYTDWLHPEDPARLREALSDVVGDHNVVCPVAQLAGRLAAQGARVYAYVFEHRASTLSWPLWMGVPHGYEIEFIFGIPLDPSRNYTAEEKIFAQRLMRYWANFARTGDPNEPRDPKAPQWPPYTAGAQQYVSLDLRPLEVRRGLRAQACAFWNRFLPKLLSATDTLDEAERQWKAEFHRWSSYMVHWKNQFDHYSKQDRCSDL

Escherichia coli = assay: Antimicrobial activity against Escherichia coli ATCC 1522 assessed as inhibition zone diameter after 24 hrs by agar well diffusion method; type: functional
In short: (§1)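 Agar well diffusion: broth culture of about 10⁶ CFU/ml mixed into nutrient agar at 45 °C and poured into plates. 8-mm wells received test sample at 1 mg/ml in DMSO. DMSO was the negative control and roxithromycin (1 mg/ml) the positive control. Triplicate plates were incubated 37 °C, 24 h. Complete-inhibition zone diameter (mm) was measured, with growth inhibition referenced to roxithromycin.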

[5] = system: Bordetella bronchiseptica; assay: Antimicrobial activity against Bordetella bronchiseptica ATCC 4617 assessed as inhibition zone diameter after 24 hrs by agar well diffusion method; type: functional; in short: as §1
[6] = system: Salmonella enterica subsp. enterica; assay: Antimicrobial activity against Salmonella setubal ATCC 19196 assessed as inhibition zone diameter after 24 hrs by agar well diffusion method; type: functional, Salmonella enterica subsp. enterica serovar Setubal; in short: as §1
Micrococcus luteus = assay: Antimicrobial activity against Micrococcus luteus assessed as inhibition zone diameter after 24 hrs by agar well diffusion method; type: functional; in short: as §1
Klebsiella aerogenes = assay: Antimicrobial activity against Enterobacter aerogenes ATCC 13048 assessed as inhibition zone diameter after 24 hrs by agar well diffusion method; type: functional; in short: as §1

Oc1cccc(C2=Nc3ccccc3SC(c3ccc(Br)cc3)C2)c1 (centres undefined) was tested, and the IC50 [1] was 61.5 ppm, the “inhibition (INH)” value [2] was 21.2% and the “inhibition (INH)” value [3] was 63.8%. For the same compound, the “inhibition (INH)” value [4] was 85.1%.
In the case of Oc1ccc(C2CC(c3cccc(O)c3)=Nc3ccccc3S2)cc1 (centres undefined), the IC50 [1] is reported as 237.9 ppm, the “inhibition (INH)” value [2] is reported as 27.6% and the “inhibition (INH)” value [3] is reported as 48.9%. For the same compound, the “inhibition (INH)” value [4] was 100%.
For COc1ccccc1C1CC(c2cccc(O)c2)=Nc2ccccc2S1 (centres undefined), the IC50 [1] was 7.06 ppm, the IC50 (Cholinesterase) was 4.65 µM and the “inhibition (INH)” value [2] was 81.42%. For the same compound, the “inhibition (INH)” value [3] was 87.1% and the “inhibition (INH)” value [4] was 98.5%.
Work on COc1ccc(/C=C/C(=O)c2cccc(O)c2)cc1OC yielded an IC50 [1] of 5.8 ppm.
Oc1cccc(C2=Nc3ccccc3SC(c3cccs3)C2)c1 (centres undefined) showed an IC50 [1] of 4.8 ppm, an IC50 (Acetylcholinesterase) of 5.9 µM and an IC50 (Cholinesterase) of 3.97 µM. The “inhibition (INH)” value [2] was 87.2%, the “inhibition (INH)” value [3] was 100% and the “inhibition (INH)” value [4] was 100%.
With Oc1cccc(C2=Nc3ccccc3SC(c3ccncc3)C2)c1 (centres undefined) the IC50 [1] was 6.1 ppm, the “inhibition (INH)” value [2] was 55.1% and the “inhibition (INH)” value [3] was 80%. The “inhibition (INH)” value [4] was 100%.
For COc1cc(C2CC(c3cccc(O)c3)=Nc3ccccc3S2)ccc1O (centres undefined), the “inhibition zone (IZ)” value (Escherichia coli) was 9.5 mm, the “inhibition zone (IZ)” value [5] was 10 mm and the “inhibition zone (IZ)” value [6] was 10 mm. For the same compound, the “inhibition zone (IZ)” value (Micrococcus luteus) was 10 mm, the “inhibition zone (IZ)” value (Klebsiella aerogenes) was 11 mm and the IC50 [1] was 247.3 ppm. For the same compound, the “inhibition (INH)” value [2] was 36.1%, the “inhibition (INH)” value [3] was 40.4% and the “inhibition (INH)” value [4] was 95.7%.
CC[C@H]1OC(=O)[C@H](C)[C@@H](O[C@H]2C[C@@](C)(OC)[C@@H](O)[C@H](C)O2)[C@H](C)[C@@H](O[C@@H]2O[C@H](C)C[C@H](N(C)C)[C@H]2O)[C@](C)(O)C[C@@H](C)/C(=N\OCOCCOC)[C@H](C)[C@@H](O)[C@]1(C)O [ROXITHROMYCIN] was tested, and the “inhibition zone (IZ)” value (Escherichia coli) was 14 mm, the “inhibition zone (IZ)” value [5] was 13 mm and the “inhibition zone (IZ)” value [6] was 12 mm. The “inhibition zone (IZ)” value (Micrococcus luteus) was 15 mm and the “inhibition zone (IZ)” value (Klebsiella aerogenes) was 12 mm.
With CN(C)c1ccc(C2CC(c3cccc(O)c3)=Nc3ccccc3S2)cc1 (centres undefined) the “inhibition zone (IZ)” value (Escherichia coli) was 11 mm, the “inhibition zone (IZ)” value [5] was 9 mm and the inhibition zone (IZ) [6] was 9 mm. The “inhibition zone (IZ)” value (Micrococcus luteus) was 10 mm, the “inhibition zone (IZ)” value (Klebsiella aerogenes) was 11 mm and the IC50 [1] was 192.5 ppm. The IC50 (Cholinesterase) was 34.4 µM, the “inhibition (INH)” value [2] was 38.2% and the “inhibition (INH)” value [3] was 44.6%. The “inhibition (INH)” value [4] was 100%.
Compound CC[C@]1(O)C[C@H]2CN(CCc3c([nH]c4ccccc34)[C@@](C(=O)OC)(c3cc4c(cc3OC)N(C=O)[C@H]3[C@@](O)(C(=O)OC)[C@H](OC(C)=O)[C@]5(CC)C=CCN6CC[C@]43[C@@H]65)C2)C1 [VINCRISTINE] has an IC50 [1] of 0.003 ppm.
Cc1ccc(C2CC(c3cccc(O)c3)=Nc3ccccc3S2)cc1 (centres undefined) was tested, and the IC50 [1] was 30.7 ppm, the IC50 (Acetylcholinesterase) was 49.4 µM and the IC50 (Cholinesterase) was 75.2 µM. For the same compound, the “inhibition (INH)” value [2] was 65.9%, the “inhibition (INH)” value [3] was 72.3% and the “inhibition (INH)” value [4] was 87.2%.
COc1ccccc1/C=C/C(=O)c1cccc(O)c1 showed an IC50 [1] of 3.1 ppm.
With Oc1cccc(C2=Nc3ccccc3SC(c3ccc(Br)s3)C2)c1 (centres undefined) the IC50 [1] was 11.2 ppm, the “inhibition (INH)” value [2] was 80.3% and the “inhibition (INH)” value [3] was 91.4%. For the same compound, the “inhibition (INH)” value [4] was 92.8%.
For Oc1cccc(C2=Nc3ccccc3SC(c3ccccc3)C2)c1 (centres undefined), the IC50 [1] was 5.41 ppm, the IC50 (Acetylcholinesterase) was 40 µM and the IC50 (Cholinesterase) was 1420 µM. The “inhibition (INH)” value [2] was 72.3%, the “inhibition (INH)” value [3] was 97.8% and the “inhibition (INH)” value [4] was 100%.
COc1cccc(C2CC(c3cccc(O)c3)=Nc3ccccc3S2)c1 (centres undefined) was tested, and the IC50 [1] was 3.28 ppm, the “inhibition (INH)” value [2] was 67.142% and the “inhibition (INH)” value [3] was 84.2%. For the same compound, the “inhibition (INH)” value [4] was 100%.
With Oc1cccc(C2=Nc3ccccc3SC(c3ccccc3Cl)C2)c1 (centres undefined) the IC50 [1] was 6.94 ppm, the “inhibition (INH)” value [2] was 74.4% and the “inhibition (INH)” value [3] was 93.6%. The “inhibition (INH)” value [4] was 95.7%.
For Oc1cccc(C2=Nc3ccccc3SC(c3ccccc3F)C2)c1 (centres undefined), the IC50 [1] was 295.5 ppm, the IC50 (Acetylcholinesterase) was 70.6 µM and the “inhibition (INH)” value [2] was 31.9%. The “inhibition (INH)” value [3] was 40.4% and the “inhibition (INH)” value [4] was 91.4%.
For O=[N+]([O-])c1cccc(C2CC(c3cccc(O)c3)=Nc3ccccc3S2)c1 (centres undefined), the “inhibition zone (IZ)” value (Micrococcus luteus) was 10 mm, the IC50 [1] was 26.2 ppm and the “inhibition (INH)” value [2] was 42.5%. For the same compound, the “inhibition (INH)” value [3] was 57.4% and the “inhibition (INH)” value [4] was 100%.
In the case of COc1ccc(C2CC(c3cccc(O)c3)=Nc3ccccc3S2)cc1 (centres undefined), the IC50 [1] is reported as 4.69 ppm, the “inhibition (INH)” value [2] is reported as 57.4% and the “inhibition (INH)” value [3] is reported as 78.7%. The “inhibition (INH)” value [4] was 100%.
In the case of Oc1cccc(C2=Nc3ccccc3SC(c3ccc(F)cc3)C2)c1 (centres undefined), the IC50 [1] is reported as 1232 ppm, the “inhibition (INH)” value [2] is reported as 25.5% and the “inhibition (INH)” value [3] is reported as 34%. The “inhibition (INH)” value [4] was 40.4%.
In the case of Oc1cccc(C2=Nc3ccccc3SC(c3cccc(Cl)c3)C2)c1 (centres undefined), the “inhibition zone (IZ)” value (Micrococcus luteus) is reported as 11.5 mm, the IC50 [1] is reported as 14.01 ppm and the IC50 (Cholinesterase) is reported as 29.4 µM. For the same compound, the “inhibition (INH)” value [2] was 68%, the “inhibition (INH)” value [3] was 80.8% and the “inhibition (INH)” value [4] was 93.6%.
Oc1cccc(C2=Nc3ccccc3SC(c3ccc(Cl)cc3)C2)c1 (centres undefined) was tested, and the IC50 [1] was 9 ppm, the IC50 (Acetylcholinesterase) was 18.8 µM and the IC50 (Cholinesterase) was 79.6 µM. The “inhibition (INH)” value [2] was 51.93%, the “inhibition (INH)” value [3] was 68% and the “inhibition (INH)” value [4] was 74.4%.
With Oc1cccc(C2=Nc3ccccc3SC(c3cccnc3)C2)c1 (centres undefined) the IC50 [1] was 926.2 ppm, the “inhibition (INH)” value [2] was 29.7% and the “inhibition (INH)” value [3] was 38.2%. The “inhibition (INH)” value [4] was 51%.
With COc1ccc(C2CC(c3cccc(O)c3)=Nc3ccccc3S2)cc1OC (centres undefined) the IC50 [1] was 8.23 ppm, the IC50 (Cholinesterase) was 19.7 µM and the “inhibition (INH)” value [2] was 70.2%. The “inhibition (INH)” value [3] was 82.7% and the “inhibition (INH)” value [4] was 100%.
With Oc1cccc(C2=Nc3ccccc3SC(c3cccc(O)c3)C2)c1 (centres undefined) the IC50 [1] was 179.3 ppm, the IC50 (Acetylcholinesterase) was 71.1 µM and the IC50 (Cholinesterase) was 4.7 µM. For the same compound, the “inhibition (INH)” value [2] was 36.1%, the “inhibition (INH)” value [3] was 48.9% and the “inhibition (INH)” value [4] was 100%.
